Format in all cases: functional
For test [1], the system named is Micrococcus luteus. The test can be described thus: Antibacterial activity against Micrococcus luteus by two-fold serial dilution method. A digest of the protocol:
(§1)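 Standard two-fold serial dilution in 96-well microtest plates following NCCLS. Top dilutions printed as 32, 16, 8, 4, 2, 1, 0.5 ug/mL. Wells inoculated and held at 37 °C for 24 h. Growth judged visually and by spectrophotometer, in triplicate. MIC is the lowest concentration giving complete growth inhibition.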

Test [2] relates to Staphylococcus aureus. The test is described as follows: Antibacterial activity against methicillin-resistant Staphylococcus aureus N315 by two-fold serial dilution method. Summed up:
(§2)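 MIC read as the lowest concentration giving complete growth inhibition. Two-fold serial dilutions were made in 96-well plates following NCCLS, giving a series down to 0.5 µg/mL (…32, 16, 8, 4, 2, 1, 0.5). Plates were inoculated and incubated at 37 °C for 24 h. A DMSO-with-inoculum control without drug was included. Growth was monitored visually and spectrophotometrically, in triplicate.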

Test [3] has as its system Staphylococcus aureus. The test can be described thus: Antibacterial activity against Staphylococcus aureus ATCC 25923 by two-fold serial dilution method. Summed up:
as §1

Test [4] concerns Bacillus spizizenii. The test is described as follows: Antibacterial activity against Bacillus subtilis ATCC 6633 by two-fold serial dilution method. Summed up: as §1
For test [5], the system named is Pseudomonas aeruginosa. The test is described as follows: Antibacterial activity against Pseudomonas aeruginosa by two-fold serial dilution method. Summed up: as §1
Test [6] has as its system Escherichia coli. The test is described as follows: Antibacterial activity against Escherichia coli DH52 by two-fold serial dilution method. A digest of the protocol: as §1
For test [7], the system named is Shigella dysenteriae. The test can be described thus: Antibacterial activity against Shigella dysenteriae by two-fold serial dilution method. Summed up:
as §2

Test [8] in a line: Antibacterial activity against Eberthella typhosa by two-fold serial dilution method. A digest of the protocol:
as §2

Test [9] concerns Cyberlindnera jadinii. The test is described as follows: Antifungal activity against Candida utilis after 24 hrs by microbroth dilution method. Conditions: Williopsis jadinii. A digest of the protocol:
(§3)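 Spore suspension prepared in sterile distilled water from one-day-old cultures on Sabouraud agar, final 1-5 x 10^3 spores/mL. Compounds were serially diluted in RPMI 1640 to give eleven dilutions. Incubation at 35 °C for 24 h. Growth read visually and spectrophotometrically, in triplicate. MIC is the lowest concentration with complete inhibition.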

In test [10] the test system is Saccharomyces cerevisiae. The test can be described thus: Antifungal activity against Saccharomyces cerevisiae after 24 hrs by microbroth dilution method. A digest of the protocol:
as §3
For orientation: Dilution methods test growth across graded concentrations, often in twofold steps.

In test [11] the test system is Candida albicans. The test is described as follows: Antifungal activity against Candida albicans ATCC 76615 after 24 hrs by microbroth dilution method. Conditions: ATCC 76615, 24 h. A digest of the protocol:
as §3

For test [12], the system named is Pichia norvegensis. The test is described as follows: Antifungal activity against Candida mycoderma after 24 hrs by microbroth dilution method.

Converted amounts (≈) assume the structure as drawn.

By MIC is commonly meant the smallest concentration in the dilution series that meets the test's criterion for growth inhibition. A higher MIC goes with weaker potency. As for `CCOC(=O)c1cn(CC(O)Cn2c([N+](=O)[O-])cnc2C)c2c(F)cccc2c1=O` (racemic), the MIC in test [1] came to 8 µg/mL (≈ 19.1 µM); in test [2] it was 8 µg/mL (≈ 19.1 µM); in test [3], 32 µg/mL (≈ 76.5 µM); in [4], 16 µg/mL (≈ 38.2 µM); in [5] it was 16 µg/mL (≈ 38.2 µM); in test [6], 16 µg/mL (≈ 38.2 µM). The MIC in test [7] was found to be 8 µg/mL (≈ 19.1 µM); in test [8], 4 µg/mL (≈ 9.56 µM); in [9] it was 512 µg/mL (≈ 1220 µM); in [10], 256 µg/mL (≈ 612 µM); in [11], 128 µg/mL (≈ 306 µM); in [12] it was 128 µg/mL (≈ 306 µM).

As to `CCOC(=O)c1cn(CC2CO2)c2c(F)cc(F)cc2c1=O` (racemic), the MIC in test [4] came to 32 µg/mL (≈ 103 µM); in test [8], 2 µg/mL (≈ 6.47 µM); in test [9], 512 µg/mL (≈ 1660 µM); in test [12], 16 µg/mL (≈ 51.7 µM).

For the compound `CCOC(=O)c1cn(CC2CO2)c2cc(Cl)c(F)cc2c1=O` (racemic), the MIC in test [1] was 64 µg/mL (≈ 196 µM); in [2], 8 µg/mL (≈ 24.6 µM); in [3] it was 128 µg/mL (≈ 393 µM); in test [4] it was 128 µg/mL (≈ 393 µM); in test [5] it was 32 µg/mL (≈ 98.2 µM); in test [6], 64 µg/mL (≈ 196 µM). The MIC in test [7] worked out at 128 µg/mL (≈ 393 µM); in [8], 8 µg/mL (≈ 24.6 µM); in test [9], 512 µg/mL (≈ 1570 µM); in [10] it was 4 µg/mL (≈ 12.3 µM); in test [11], 64 µg/mL (≈ 196 µM); in test [12] it was 1 µg/mL (≈ 3.07 µM).

Consider `CCOC(=O)c1cn(CC(O)Cn2c([N+](=O)[O-])cnc2C)c2ccc(C)cc2c1=O` (racemic), for which the minimal inhibitory concentration (MIC) in test [1] was 16 µg/mL (≈ 38.6 µM); in test [2] it was 8 µg/mL (≈ 19.3 µM); in test [3], 8 µg/mL (≈ 19.3 µM); in [4] it was 8 µg/mL (≈ 19.3 µM); in [5] it was 8 µg/mL (≈ 19.3 µM); in [6], 4 µg/mL (≈ 9.65 µM). Also, the MIC in test [7] is 4 µg/mL (≈ 9.65 µM); in test [8], 8 µg/mL (≈ 19.3 µM); in [9], 256 µg/mL (≈ 618 µM); in [10], 4 µg/mL (≈ 9.65 µM); in test [11], 2 µg/mL (≈ 4.83 µM); in test [12], 256 µg/mL (≈ 618 µM).

For the compound `CCOC(=O)c1cn(CC(O)Cn2c([N+](=O)[O-])cnc2C)c2cc(Cl)c(F)cc2c1=O` (racemic), the MIC in test [1] was 128 µg/mL (≈ 283 µM); in [2], 4 µg/mL (≈ 8.83 µM); in [3], 64 µg/mL (≈ 141 µM); in test [4], 8 µg/mL (≈ 17.7 µM); in [5] it was 32 µg/mL (≈ 70.7 µM); in test [6] it was 64 µg/mL (≈ 141 µM). Also, the MIC in test [7] stood at 16 µg/mL (≈ 35.3 µM); in test [8], 8 µg/mL (≈ 17.7 µM); in [9] it was 256 µg/mL (≈ 565 µM); in test [10], 16 µg/mL (≈ 35.3 µM); in test [11], 128 µg/mL (≈ 283 µM); in test [12], 128 µg/mL (≈ 283 µM).

With `CCOC(=O)c1cn(CC(O)Cn2c([N+](=O)[O-])cnc2C)c2cc(C(F)(F)F)ccc2c1=O` (racemic), the minimum inhibitory concentration (MIC) in test [1] was 4 µg/mL (≈ 8.54 µM); in [2], 8 µg/mL (≈ 17.1 µM); in test [3], 4 µg/mL (≈ 8.54 µM); in test [4], 16 µg/mL (≈ 34.2 µM); in test [5], 8 µg/mL (≈ 17.1 µM); in test [6], 2 µg/mL (≈ 4.27 µM). Besides, the minimum inhibitory concentration (MIC) in test [7] came out at 2 µg/mL (≈ 4.27 µM); in test [8] it was 4 µg/mL (≈ 8.54 µM); in [9], 128 µg/mL (≈ 273 µM); in [10] it was 8 µg/mL (≈ 17.1 µM); in test [11], 8 µg/mL (≈ 17.1 µM); in test [12], 32 µg/mL (≈ 68.3 µM).

Take `CCOC(=O)c1cn(CC2CO2)c2ccc(OC)cc2c1=O` (racemic): the MIC in test [1] is 128 µg/mL (≈ 422 µM); in test [2], 64 µg/mL (≈ 211 µM); in test [3], 32 µg/mL (≈ 106 µM); in [4] it was 16 µg/mL (≈ 52.8 µM); in [5] it was 32 µg/mL (≈ 106 µM); in [6] it was 16 µg/mL (≈ 52.8 µM). The MIC was determined as 64 µg/mL (≈ 211 µM) in test [7]; 1 µg/mL (≈ 3.3 µM) in test [8]; 512 µg/mL (≈ 1690 µM) in test [9]; 4 µg/mL (≈ 13.2 µM) in test [10]; 64 µg/mL (≈ 211 µM) in test [11]; 32 µg/mL (≈ 106 µM) in test [12].

Turning to `CCOC(=O)c1cn(CC(O)Cn2cnc([N+](=O)[O-])c2)c2c(F)cc(F)cc2c1=O` (racemic), the MIC in test [1] came to 4 µg/mL (≈ 9.47 µM); in [2], 32 µg/mL (≈ 75.8 µM); in [3], 4 µg/mL (≈ 9.47 µM); in test [4], 8 µg/mL (≈ 18.9 µM); in [5], 4 µg/mL (≈ 9.47 µM); in test [6], 8 µg/mL (≈ 18.9 µM). The MIC in test [7] is 16 µg/mL (≈ 37.9 µM); in test [8], 2 µg/mL (≈ 4.74 µM); in [9], 64 µg/mL (≈ 152 µM); in test [10], 128 µg/mL (≈ 303 µM); in test [11] it was 32 µg/mL (≈ 75.8 µM); in test [12], 16 µg/mL (≈ 37.9 µM).

As to `CCOC(=O)c1cn(CC2CO2)c2ccc(F)cc2c1=O` (racemic), the MIC was 64 µg/mL (≈ 220 µM) in [4], 8 µg/mL (≈ 27.5 µM) in test [8] and 8 µg/mL (≈ 27.5 µM) in test [12].

For the origin of these results see ChEMBL document CHEMBL3351780, “Novel hybrids of metronidazole and quinolones: synthesis, bioactive evaluation, cytotoxicity, preliminary antimicrobial mechanism and effect of metal ions on their transportation by human serum albumin” (Eur J Med Chem, 2014).
